Data on 14 compounds can be found in ChEMBL document CHEMBL4411311, “Exploration of novel macrocyclic dipeptide N-benzyl amides as proteasome inhibitors” (Eur J Med Chem, 2019).

In general, inhibition refers to the drop in the measured response relative to a control, in per cent. In general, IC50 refers to the concentration that inhibits the measured activity by half. A lower IC50 goes with greater potency in that assay.

The target in data set [1] is T1, Proteasome Macropain subunit MB1 (Homo sapiens) (UniProt P28074).
T1 sequence (whole entry): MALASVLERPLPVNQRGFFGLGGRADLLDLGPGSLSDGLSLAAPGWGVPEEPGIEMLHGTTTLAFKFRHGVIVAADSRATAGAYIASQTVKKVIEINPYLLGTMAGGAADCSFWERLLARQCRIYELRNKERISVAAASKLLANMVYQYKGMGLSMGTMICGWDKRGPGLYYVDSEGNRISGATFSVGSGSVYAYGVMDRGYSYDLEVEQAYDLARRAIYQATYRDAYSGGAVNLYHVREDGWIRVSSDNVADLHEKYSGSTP
In words: Inhibition of human hepatic cell derived 20s constitutive proteasome beta5 chymotrypsin-like activity at 10 uM using Suc-WLA-AMC as substrate preincubated for 15 mins followed by substrate addition and measured after 60 mins by fluorescence assay relative to control.

Another data set relates to RPMI-8226. The experiment in a line: Antiproliferative activity against human RPMI8226 cells after 72 hrs by MTS assay. The data set is classed as functional, cell-based. As to conditions: RPMI-8226, 72 h. In outline:
(§1)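 Cells kept at 37 °C in humidified 5% CO₂. RPMI 8226 and MM.1S were grown in RPMI-1640 with 10% FBS plus penicillin/streptomycin. Seeding per well was 5 × 10³ (RPMI 8226), 3 × 10⁴ (MM.1S) or 8 × 10³ (MV-4-11). Cells were treated with DMSO vehicle or graded concentrations, then given MTS/PMS for 2-4 h at 37 °C. OD read at 490 nm minus 690 nm background. Growth inhibition = (A_control − A_sample)/A_control; IC50 from variable-slope sigmoidal nonlinear fit.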
(Tetrazolium assays rely on reduction of a dye to a coloured formazan, in cell work by metabolically active cells.)

In data set [2] the target is T2, Proteasome subunit beta type-8 (Homo sapiens, UniProt P28062).
T2 sequence (P28062 whole entry): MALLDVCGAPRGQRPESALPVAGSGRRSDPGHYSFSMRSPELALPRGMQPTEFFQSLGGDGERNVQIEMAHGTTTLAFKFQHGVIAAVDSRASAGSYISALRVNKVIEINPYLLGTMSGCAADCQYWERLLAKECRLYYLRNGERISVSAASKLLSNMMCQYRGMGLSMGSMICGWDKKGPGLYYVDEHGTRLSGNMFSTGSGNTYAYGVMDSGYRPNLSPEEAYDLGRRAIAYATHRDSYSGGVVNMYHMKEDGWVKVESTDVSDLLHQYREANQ
In words: Inhibition of human peripheral blood derived 20s immunoproteasome beta5 chymotrypsin-like activity using […] as substrate preincubated for 15 mins followed by substrate addition and measured after 60 mins by fluorescence assay.

In the next data set the test system is MM1.S. The experiment in a line: Antiproliferative activity against human MM1S cells after 72 hrs by MTS assay. Type of data set: functional, cell-based. In outline:
as §1

Data set [3] is described as follows: Inhibition of human peripheral blood derived 20s immunoproteasome beta2 trypsin-like activity using […] as substrate preincubated for 15 mins followed by substrate addition and measured after 60 mins by fluorescence assay.
The nature of data set [4]: Stability in human liver microsomes assessed as parent compound remaining at 1 uM measured after 30 mins by LC-MS/MS analysis. The data set is classed as ADME, Microsome. Particulars: read-out: Stability. In outline:
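Test compound at […] incubated with human liver microsomes (1.0 mg/mL protein) in 0.1 M PBS pH 7.4 with 1 mM NADPH. Microsomes preincubated 5 min at 37 °C; reaction started by compound addition and sampled at 0, 10, 20 and 30 min. Stopped with ice-cold methanol containing internal standard, then centrifuged at 15000g for 10 min. Supernatant analysed by LC-MS; % remaining = analyte/IS peak-area ratio relative to 0 min.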
In general terms: Microsomes from liver hold many membrane-bound enzymes, among them those of drug oxidation.

For data set [5], the target named is T3, Proteasome Macropain subunit MB1 (Homo sapiens, UniProt P28074).
T3 sequence (P28074 whole entry): T1 sequence (whole entry)
The experiment in a line: Inhibition of human hepatic cell derived 20s constitutive proteasome beta5 chymotrypsin-like activity using Suc-WLA-AMC as substrate preincubated for 15 mins followed by substrate addition and measured after 60 mins by fluorescence assay.

For data set [6], the target named is T4, Proteasome subunit beta type-9 (Homo sapiens, UniProt P28065).
T4 sequence (P28065 whole entry): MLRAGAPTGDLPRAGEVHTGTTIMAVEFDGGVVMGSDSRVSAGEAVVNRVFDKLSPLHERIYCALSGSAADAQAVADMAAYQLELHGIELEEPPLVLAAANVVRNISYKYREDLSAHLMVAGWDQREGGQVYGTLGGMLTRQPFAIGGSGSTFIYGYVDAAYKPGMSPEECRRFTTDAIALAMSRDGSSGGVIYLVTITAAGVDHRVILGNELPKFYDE
In words: Inhibition of human peripheral blood derived 20s immunoproteasome beta1 caspase-like activity using Suc-PAL-AMC as substrate preincubated for 15 mins followed by substrate addition and measured after 60 mins by fluorescence assay.

The test system of the next data set is MV4-11. The experiment in a line: Antiproliferative activity against human MV4-11 cells after 72 hrs by MTS assay. The data set is classed as functional, cell-based. Particulars: MV4-11, 72 h. The essentials: as §1

Regarding `Cc1ccc(CNC(=O)[C@@H]2COCCCCCCOc3ccccc3C(=O)N[C@@H](CCc3ccccc3)C(=O)N2)cc1`, the inhibition in data set [1] worked out at 38.4%.
Take `Cc1ccc(CNC(=O)[C@@H]2COCCCCCCCc3c(cnn3C)C(=O)N[C@@H](CC(=O)NCC(C)(C)C)C(=O)N2)cc1`: the half-maximal inhibitory concentration (IC50) is 18 nM in the data set on RPMI-8226; 35 nM in data set [2]; 15 nM in the data set with MM1.S; > 10000 nM in data set [3]; 29 nM in data set [5]; > 10000 nM in data set [6]. In the data set with MV4-11, this compound registered an IC50 of 21 nM. For the same compound, in data set [4], the remaining at 0.5 h, 1 µM is ≥ 66%.
`CC(C)C[C@H](NC(=O)[C@H](CCc1ccccc1)NC(=O)CN1CCOCC1)C(=O)N[C@@H](Cc1ccccc1)C(=O)N[C@@H](CC(C)C)C(=O)[C@@]1(C)CO1` [CARFILZOMIB]: the values for the half-inhibitory concentration (IC50) in the data set with RPMI-8226 and in the data set with MM1.S were 2 nM and < 1 nM, respectively.
On to `Cc1ccc(CNC(=O)[C@@H]2COCCCCCCOc3ccccc3C(=O)N[C@@H](CC(=O)NCC(C)(C)C)C(=O)N2)cc1`, for which the IC50 came out at 175 nM in the data set with RPMI-8226, 37 nM in the data set on MM1.S, 67 nM in [5] and 76 nM in the data set on MV4-11.
Turning to `O=C1N[C@@H](CCc2ccccc2)C(=O)N[C@H](C(=O)NCc2ccccc2Cl)COCCCCCCOc2ccccc21`, the inhibition in data set [1] was determined as 36.7%.
For the compound `COC[C@@H]1NC(=O)c2ccccc2OCCCCCCOC[C@@H](C(=O)NCc2ccccc2Cl)NC1=O`, in [1], the inhibition came out at 34%.
Turning to `CC(C)(C)CNC(=O)C[C@@H]1NC(=O)c2ccccc2OCCCCCCOC[C@@H](C(=O)NCc2ccccc2)NC1=O`, the 50% inhibitory concentration (IC50) in data set [5] turned out to be 660 nM.
`CCCCCCOC[C@H](NC(=O)[C@H](CC(=O)NCC(C)(C)C)NC(=O)c1cnn(C)c1CCC)C(=O)NCc1ccc(C)cc1`: the IC50 amounted to 97 nM with RPMI-8226, 64 nM in the data set on MM1.S, 9 nM in data set [5] and 73 nM in the data set with MV4-11. Also, the remaining at 0.5 h, 1 µM in data set [4] was < 5%.
`Cc1ccc(CNC(=O)[C@@H]2Cc3cn(c4ccccc34)CCCCCn3ccnc3C(=O)N[C@@H](CC(=O)NCC(C)(C)C)C(=O)N2)cc1`: the IC50 in the data set on RPMI-8226 was determined as 59 nM; with MM1.S it was 17 nM; in data set [5], 26 nM; in the data set on MV4-11 it was 52 nM.
Consider `Cc1ccc(CNC(=O)[C@@H]2COCCCCCCCn3ccnc3C(=O)N[C@@H](CC(=O)NCC(C)(C)C)C(=O)N2)cc1`, for which the IC50 in the data set with RPMI-8226 is 15 nM; in [2], 19 nM; in the data set with MM1.S it was 6 nM; in data set [3], > 10000 nM; in [5], 34 nM; in data set [6], > 10000 nM. Moreover, the IC50 in the data set on MV4-11 was determined as 12 nM. Moreover, in data set [4], the remaining at 0.5 h, 1 µM was < 20%.
As to `Cc1ccc(CNC(=O)[C@H]2NC(=O)[C@H](CC(=O)NCC(C)(C)C)NC(=O)c3nccn3CCCCCCCO[C@H]2C)cc1`, the half-maximal inhibitory concentration (IC50) with RPMI-8226 is 27 nM; with MM1.S it was 220 nM; in [5] it was 50 nM; in the data set with MV4-11, 208 nM.
In the same order, the values of `CC(C)(C)CNC(=O)C[C@@H]1NC(=O)c2ccccc2OCCCCCCOC[C@@H](C(=O)NCc2ccccc2Cl)NC1=O` are 301 nM, 343 nM, 127 nM and 718 nM.
In [3], `CC(C)C[C@H](NC(=O)[C@H](Cc1ccccc1)NC(=O)c1cnccn1)B(O)O` [BORTEZOMIB] came in with an IC50 of 517 nM.
Take `Cc1ccc(CNC(=O)[C@@H]2COCCCCCCOc3c(cnn3C)C(=O)N[C@@H](CC(=O)NCC(C)(C)C)C(=O)N2)cc1`: the IC50 was found to be 58 nM in the data set on RPMI-8226, 23 nM with MM1.S, 30 nM in [5] and 55 nM in the data set with MV4-11.
